{"source": "ChEMBL document CHEMBL2010694", "about": "“Indolyl and dihydroindolyl N-glycinamides as potent and in vivo active NPY5 antagonists” (Bioorg Med Chem Lett, 2012)", "key": {"[1]": {"target": "Cytochrome P450 3A4 (Homo sapiens, UniProt P08684)", "sequence (P08684 whole entry)": "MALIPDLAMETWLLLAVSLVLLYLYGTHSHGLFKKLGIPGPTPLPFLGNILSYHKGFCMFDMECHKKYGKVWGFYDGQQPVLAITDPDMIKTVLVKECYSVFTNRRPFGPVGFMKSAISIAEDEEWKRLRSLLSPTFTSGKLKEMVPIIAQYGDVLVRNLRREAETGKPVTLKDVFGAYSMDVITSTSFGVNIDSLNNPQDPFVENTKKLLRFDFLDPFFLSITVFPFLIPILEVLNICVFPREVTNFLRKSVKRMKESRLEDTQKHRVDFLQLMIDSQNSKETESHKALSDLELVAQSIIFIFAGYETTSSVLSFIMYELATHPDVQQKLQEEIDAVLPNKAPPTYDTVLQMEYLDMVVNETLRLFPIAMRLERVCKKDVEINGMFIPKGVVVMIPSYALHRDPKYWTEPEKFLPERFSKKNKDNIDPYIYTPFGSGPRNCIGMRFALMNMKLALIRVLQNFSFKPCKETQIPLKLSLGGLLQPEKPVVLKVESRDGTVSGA", "experiment": "Inhibition of CYP3A4", "assay_type": "ADME"}, "[2]": {"tested_on": "Liver microsomes", "experiment": "Intrinsic clearance in rat liver microsomes at 1 uM by LC/MS analysis", "assay_type": "ADME, Microsome", "summary_of_the_method": "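Compound incubated with human or rat liver microsomes; reaction quenched with acetonitrile, centrifuged, and remaining drug in supernatant measured by LC/MS to estimate T1/2, from which intrinsic clearance was derived.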"}, "[3]": {"experiment": "Plasma concentration in Sprague-Dawley rat at 10 mg/kg, po after 1 hr by LC-MS/MS analysis", "assay_type": "ADME, organism-based", "set-up": "dose 10 mg/kg, route oral", "summary_of_the_method": "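Male Sprague-Dawley rats (300–350 g), femoral artery cannulated; single 10 mg/kg oral dose in an appropriate vehicle, N = 3. Blood taken predose, 1, 2 and 4 h; brains then collected and stored at -80 °C. Equal portions of plasma or homogenized brain from the three rats pooled per time point, protein precipitated, quantified by LC/MS/MS.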"}, "[4]": {"tested_on": "MDR", "experiment": "Apparent permeability from apical to basolateral side in MDCK cells expressing MDR", "assay_type": "ADME, cell-based, Canis lupus familiaris", "details": "dog, MDCK-MDR1", "summary_of_the_method": "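Bidirectional permeability (A–B and B–A) across a Pgp-overexpressing mdr-MDCK cell monolayer; efflux ratio derived from the two Papp values, given in 10^-6 cm/s.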"}, "[5]": {"experiment": "Protein binding in human", "assay_type": "ADME, organism-based", "details": "plasma, read-out: PB (converted)"}, "[6]": {"experiment": "Half life in Sprague-Dawley rat plasma at 2 mg/kg, po and 1 mg/kg, iv after 24 hrs wash out period by HPLC analysis", "assay_type": "ADME, organism-based", "summary_of_the_method": "(§1)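 Male Sprague-Dawley rats (200–250 g), jugular and carotid artery cannulated; compound dissolved in 20% beta cyclodextrin, pH adjusted with methane sulfonic acid. Serial blood sampled at 12 time points over 24 h post dose by automated sampler; plasma from centrifugation analysed by HPLC; PK parameters by non-compartmental analysis of plasma concentration–time profile.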"}, "[7]": {"experiment": "Solubility of the compound at pH 7.4", "assay_type": "physicochemical", "details": "buffer"}, "[8]": {"experiment": "Volume of distribution at steady state in Sprague-Dawley rat plasma at 2 mg/kg, po and 1 mg/kg, iv after 24 hrs wash out period by HPLC analysis", "assay_type": "ADME, organism-based", "details": "read-out: Vdss", "summary_of_the_method": "as §1"}, "[9]": {"target": "Cytochrome P450 2D6 (Homo sapiens, UniProt P10635)", "sequence (P10635 whole entry)": "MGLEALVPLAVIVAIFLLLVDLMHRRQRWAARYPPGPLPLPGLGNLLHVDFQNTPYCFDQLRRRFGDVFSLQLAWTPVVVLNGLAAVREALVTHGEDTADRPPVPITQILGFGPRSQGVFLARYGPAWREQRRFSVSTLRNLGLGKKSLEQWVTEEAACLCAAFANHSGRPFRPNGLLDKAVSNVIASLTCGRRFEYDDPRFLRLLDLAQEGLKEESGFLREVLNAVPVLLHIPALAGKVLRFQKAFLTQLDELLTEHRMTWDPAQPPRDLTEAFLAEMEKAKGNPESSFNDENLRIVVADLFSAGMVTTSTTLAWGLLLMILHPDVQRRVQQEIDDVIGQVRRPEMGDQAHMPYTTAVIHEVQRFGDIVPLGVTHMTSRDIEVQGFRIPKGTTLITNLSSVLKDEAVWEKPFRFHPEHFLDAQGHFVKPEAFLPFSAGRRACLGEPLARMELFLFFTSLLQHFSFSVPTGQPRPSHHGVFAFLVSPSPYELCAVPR", "experiment": "Inhibition of CYP2D6", "assay_type": "ADME"}, "[10]": {"experiment": "Drug uptake in cPP-induced feeding Sprague-Dawley rat model brain at 10 mg/kg, po after 1 hr", "assay_type": "ADME, organism-based", "set-up": "dose 10 mg/kg, route oral", "details": "read-out: Drug uptake", "summary_of_the_method": "(§2)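 Satellite animals from the cPP feeding study dosed orally at 0.1, 1 or 10 mg/kg; plasma (ng/mL) and brain (ng/g) levels measured 1 h after dosing.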"}, "[11]": {"experiment": "Tmax in Sprague-Dawley rat plasma at 2 mg/kg, po and 1 mg/kg, iv after 24 hrs wash out period by HPLC analysis", "assay_type": "ADME, organism-based", "summary_of_the_method": "as §1"}, "[12]": {"target": "T1, Cytochrome P450 2C8 (Homo sapiens, UniProt P10632)", "T1 sequence (P10632 whole entry)": "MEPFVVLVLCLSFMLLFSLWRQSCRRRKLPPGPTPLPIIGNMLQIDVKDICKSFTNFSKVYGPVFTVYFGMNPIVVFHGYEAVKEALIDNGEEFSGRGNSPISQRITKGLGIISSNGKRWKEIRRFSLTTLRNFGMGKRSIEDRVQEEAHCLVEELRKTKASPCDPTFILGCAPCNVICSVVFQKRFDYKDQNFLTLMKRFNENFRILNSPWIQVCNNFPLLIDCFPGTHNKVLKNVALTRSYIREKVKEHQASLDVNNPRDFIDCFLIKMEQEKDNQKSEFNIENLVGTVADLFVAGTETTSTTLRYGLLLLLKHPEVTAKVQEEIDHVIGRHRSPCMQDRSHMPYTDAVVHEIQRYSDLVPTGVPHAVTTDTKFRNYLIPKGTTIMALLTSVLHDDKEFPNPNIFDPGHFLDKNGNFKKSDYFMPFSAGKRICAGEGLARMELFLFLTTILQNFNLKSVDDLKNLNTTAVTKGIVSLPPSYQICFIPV", "experiment": "Inhibition of CYP2C8", "assay_type": "ADME"}, "[13]": {"experiment": "Plasma concentration in cPP-induced feeding Sprague-Dawley rat model at 1 mg/kg, po after 1 hr", "assay_type": "ADME, organism-based", "set-up": "dose 1 mg/kg, route oral", "summary_of_the_method": "as §2"}}, "data": [{"smiles": "CC(C)S(=O)(=O)NC[C@H]1CC[C@H](NC(=O)CN2CCc3cc(Cl)ccc32)CC1", "values": [{"measurement": "IC50", "setting": "[1]", "value": 0.7, "unit": "µM"}, {"measurement": "CLH", "setting": "[2]", "value": 49, "unit": "mL/min"}, {"measurement": "concentration at 1 h", "setting": "[3]", "value": 5.47, "unit": "µM"}, {"measurement": "Papp A→B", "setting": "[4]", "value": 2.31, "unit": "×10⁻⁶ cm/s"}, {"measurement": "fraction unbound", "setting": "[5]", "value": 0.009}, {"measurement": "half-life", "setting": "[6]", "value": 4.4, "unit": "h"}, {"measurement": "solubility", "setting": "[7]", "value": 154, "unit": "µM"}, {"measurement": "Vd", "setting": "[8]", "value": 1.9, "unit": "L/kg"}, {"measurement": "IC50", "setting": "[9]", "value": "> 40", "unit": "µM"}, {"measurement": "concentration at 1 h", "setting": "[10]", "value": 151, "unit": "ng/g"}, {"measurement": "Tmax", "setting": "[11]", "value": 0.8, "unit": "h"}, {"measurement": "IC50", "setting": "[12]", "value": 8.2, "unit": "µM"}, {"measurement": "concentration at 1 h", "setting": "[13]", "value": 516, "unit": "ng/mL"}]}]}
